From ChEMBL document CHEMBL3616420, “Nitrogenated honokiol derivatives allosterically modulate GABAA receptors and act as strong partial agonists” (Bioorg Med Chem, 2015)
The source made the active and inactive calls. The rule behind the calls is not given here.

Tests used:
Assay type in all cases: cell-based
[1] = target: T1, GABA-A receptor; alpha-1/beta-2/gamma-2 (Homo sapiens, UniProt P14867+P18507+P47870); test: Partial agonist activity at GABAAalpha1beta2gamma2s receptor (unknown origin) expressed in Xenopus laevis oocytes assessed as induction of chloride current by two-microelectrode voltage-clamp method
T1 sequence (P14867 whole entry): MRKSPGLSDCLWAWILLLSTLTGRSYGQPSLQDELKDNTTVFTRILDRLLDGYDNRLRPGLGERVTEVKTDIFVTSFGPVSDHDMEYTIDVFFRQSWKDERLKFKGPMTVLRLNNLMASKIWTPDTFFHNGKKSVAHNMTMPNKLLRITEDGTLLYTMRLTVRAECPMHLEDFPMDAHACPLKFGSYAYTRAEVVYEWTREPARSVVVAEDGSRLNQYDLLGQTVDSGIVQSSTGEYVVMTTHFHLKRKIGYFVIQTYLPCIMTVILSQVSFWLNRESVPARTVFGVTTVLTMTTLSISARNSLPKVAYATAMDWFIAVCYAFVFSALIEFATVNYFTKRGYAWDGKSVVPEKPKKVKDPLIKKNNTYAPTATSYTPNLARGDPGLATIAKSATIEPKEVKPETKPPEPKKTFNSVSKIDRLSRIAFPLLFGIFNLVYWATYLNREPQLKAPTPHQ
T1 sequence (P47870 whole entry): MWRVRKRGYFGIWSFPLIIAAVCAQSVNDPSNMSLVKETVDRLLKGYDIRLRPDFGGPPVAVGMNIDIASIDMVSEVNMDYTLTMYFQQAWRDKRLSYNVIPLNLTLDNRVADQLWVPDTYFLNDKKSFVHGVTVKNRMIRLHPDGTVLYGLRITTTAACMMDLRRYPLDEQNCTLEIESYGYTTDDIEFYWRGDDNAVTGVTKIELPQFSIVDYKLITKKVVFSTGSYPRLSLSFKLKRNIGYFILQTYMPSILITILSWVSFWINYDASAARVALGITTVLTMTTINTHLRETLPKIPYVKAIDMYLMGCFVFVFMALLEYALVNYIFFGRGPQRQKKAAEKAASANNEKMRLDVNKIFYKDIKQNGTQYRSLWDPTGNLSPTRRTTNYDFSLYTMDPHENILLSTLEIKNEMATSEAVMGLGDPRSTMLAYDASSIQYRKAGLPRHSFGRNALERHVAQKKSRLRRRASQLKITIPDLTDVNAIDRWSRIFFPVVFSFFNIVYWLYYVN
T1 sequence (P18507 whole entry): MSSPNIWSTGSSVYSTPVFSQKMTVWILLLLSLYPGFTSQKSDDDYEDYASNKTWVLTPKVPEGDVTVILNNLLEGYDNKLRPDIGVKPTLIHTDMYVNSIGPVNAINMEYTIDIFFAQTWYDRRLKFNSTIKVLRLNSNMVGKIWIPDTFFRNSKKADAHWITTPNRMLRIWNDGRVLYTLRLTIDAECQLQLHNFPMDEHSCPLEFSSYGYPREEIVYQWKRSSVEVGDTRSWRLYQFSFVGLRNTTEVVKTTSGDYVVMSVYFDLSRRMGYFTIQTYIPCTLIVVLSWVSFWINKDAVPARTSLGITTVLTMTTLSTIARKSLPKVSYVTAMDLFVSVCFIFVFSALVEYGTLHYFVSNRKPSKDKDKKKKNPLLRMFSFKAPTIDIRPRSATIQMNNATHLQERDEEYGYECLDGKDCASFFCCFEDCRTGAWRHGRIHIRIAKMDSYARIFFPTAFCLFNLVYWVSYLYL

[2] = target: T2, GABA-A receptor; alpha-1/beta-2/gamma-2 (Homo sapiens) (UniProt P14867+P47870+P18507); test: Partial agonist activity at GABAAalpha1beta2gamma2s receptor (unknown origin) expressed in Xenopus laevis oocytes assessed as induction of chloride current by two-microelectrode voltage-clamp method relative to GABA
Method in brief: (§1)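 Stage V–VI Xenopus laevis oocytes, defolliculated with 2 mg/mL collagenase, were injected with subunit cRNAs (approx. 300–3000 pg/nL/subunit) and stored at +18 °C in modified ND96 (pH 7.4). Chloride currents were recorded by two-microelectrode voltage clamp at +21 °C, holding potential −70 mV. Washout was 1.5 min at low compound concentrations and 30 min at high ones. Curves were fitted to a Hill equation. Values are mean ± SE from at least 3 oocytes and 2 batches.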

[3] = target: T1, GABA-A receptor; alpha-1/beta-2/gamma-2; test: Allosteric modulation of GABAAalpha1beta2gamma2s receptor (unknown origin) expressed in Xenopus laevis oocytes assessed as potentiation of GABA-induced chloride current by two-microelectrode voltage-clamp method; method in brief: as §1
[4] = target: T2, GABA-A receptor; alpha-1/beta-2/gamma-2 (Homo sapiens); test: Allosteric modulation of GABAAalpha1beta2gamma2s receptor (unknown origin) expressed in Xenopus laevis oocytes assessed as potentiation of GABA-induced chloride current by two-microelectrode voltage-clamp method relative to GABA; method in brief: as §1
[5] = target: T2, GABA-A receptor; alpha-1/beta-2/gamma-2 (Homo sapiens); test: Partial agonist activity at GABAAalpha1beta2gamma2s receptor (unknown origin) expressed in Xenopus laevis oocytes assessed as potentiation of GABA-induced chloride current at 100 uM by two-microelectrode voltage-clamp method
Method in brief: (§2)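 Stage V–VI Xenopus oocytes were injected with 10–50 nL of DEPC-treated water carrying each GABAA subunit cRNA at about 300–3000 pg/nL/subunit. Oocytes were kept at +18 °C in modified ND96 (pH 7.4). Chloride currents were recorded by two-microelectrode voltage clamp at +21 °C, holding at −70 mV. Washout was lengthened at high drug concentrations. Values are mean SE from ≥3 oocytes and ≥2 batches.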

[6] = target: T2, GABA-A receptor; alpha-1/beta-2/gamma-2 (Homo sapiens); test: Allosteric modulation of GABAAalpha1beta2gamma2s receptor (unknown origin) expressed in Xenopus laevis oocytes assessed as potentiation of GABA-induced chloride current at 100 uM by two-microelectrode voltage-clamp method; method in brief: as §2

Structure (SMILES)	EC50 [3]	Emax [4]	Activity [2]	EC50 [1]	Emax [2]	Activity [5]	Activity [6]
C=CCc1ccc(O)c(-c2ccc(O)c(CC=C)c2)c1 [HONOKIOL]				76.2 µM	78%		
C=CCc1cc(NC(C)=O)c(O)c(-c2ccc(OC)c(CC=C)c2)c1	5.3 µM	142%		68.1 µM	63%		
CCCc1ccc(OC)c(-c2cc(CCC)c(O)c(NC(C)=O)c2)c1	24.6 µM	42.5%	inactive				
CCCc1ccc(OCC)c(-c2cc(N)c(O)c(CCC)c2)c1	20.4 µM	118%	inactive				
CCCc1cc(N)c(O)c(-c2ccc(OCC)c(CCC)c2)c1	14.4 µM	93.7%		33.2 µM	29%	Active	Active
CCCc1cc(NC(C)=O)c(O)c(-c2ccc(OCC)c(CCC)c2)c1	1.8 µM	123%		6.9 µM	32%	Active	Active

Now from value to compound, other results behind:

EC50 [3]	Emax [4]	Activity [2]	Structure (SMILES)	EC50 [1]	Emax [2]	Activity [5]	Activity [6]
15.8 µM	108%		CCCc1ccc(OC)c(-c2cc(N)c(O)c(CCC)c2)c1	62.2 µM	52%	Active	Active
47.6 µM	72%		C=CCc1ccc(OC)c(-c2cc(N)c(O)c(CC=C)c2)c1	144 µM	59%	Active	Active
21.5 µM	91%	inactive	C=CCc1ccc(OCC)c(-c2cc(N)c(O)c(CC=C)c2)c1				
